tim23-1 inh = growth inhibitors of tim23-1 mutant yeast | AID 463212 | inhibition, % at 20 µM | 330,000 tested, 1.3% active | S. cerevisiae tim23-1 growth, BacTiter-Glo luminescence, 24 h;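 active means growth inhibition of the mutant yeast at or above 50%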;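 further: temperature-sensitive mutant grown at 25 °C; plate controls were DMSO-treated mutant yeast for no effect and medium wells lacking yeast for full effect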
TIM10 inh = inhibits growth of TIM10 yeast strain. inhibition, % at 10 µM. 330,000 tested, 1.4% active. S. cerevisiae TIM10 strain growth, BacTiter-Glo luminescence, 24 h. AID 463195;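 active means inhibition of 40% or more at the single tested concentration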;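 further: wild-type TIM10 isogenic control strain grown at permissive 25 °C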
UPR CHOP act = apoptotic UPR (CHOP) activation. CHO-CHOP luciferase reporter, luminescence; percent of tunicamycin response over DMSO baseline. AID 449763. activation, % at 10 µM. 330,000 tested, 0.34% active;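 active means at 10 µM dose, activation of 40% or more, normalized to positive control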;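 further: 100% = tunicamycin at 10 µg/mL and 0% = DMSO alone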
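Assay system: CHO-CHOP cells, stable luciferase reporter of PERK-eIF2a-CHOP signalling / Buffer or medium: F12 plus 10% serum / Compound dosing: one dose, 10 µM in 0.5% DMSO / Times: 6 h compound treatment, 37 °C / Technique: luciferase luminescence / Read-out: % reporter activation, DMSO baseline versus tunicamycin full activation / Benchmarks: tunicamycin and DMSO controls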
XBP1 UPR activ = activators of adaptive arm of unfolded protein response (XBP1); CHO-XBP1 luciferase reporter, IRE1-XBP1 UPR activation, luminescence; percent of tunicamycin response, DMSO as zero; AID 463104; activation, % at 20 µM; 330,000 tested, 0.33% active;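 active means versus positive control, 20 µM dose yields 30% or more activation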;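 further: 100% = tunicamycin at 10 µg/mL and 0% = DMSO only wells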
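Material: CHO-XBP1 cells stably carrying IRE1-XBP1-driven luciferase reporter | Medium: F12 with 10% serum | Compound dosing: 20 µM single concentration, DMSO 1% | Incubation: Overnight seeding at 37 °C, 6 h compound treatment at 37 °C | Detection: Steady-Glo luminescence read | Read-out basis: % activation of reporter signal versus tunicamycin and DMSO controls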
tim10-1 inh = tim10-1 yeast growth inhibition | 330,000 tested, 2.2% active | S. cerevisiae tim10-1 ts strain growth, BacTiter-Glo, 24 h | inhibition, % at 20 µM;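 active means inhibition of at least 40%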;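 further: mutant grown at 25 °C; 0% = DMSO wells with yeast and 100% = wells holding no yeast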
tim10-1 confirm = tim10-1 yeast growth inhibition, confirmed | 7,400 tested, 56% active | S. cerevisiae tim10-1 ts strain growth, BacTiter-Glo, 24 h | inhibition, % at 20 µM | shares compounds with tim10-1 inh;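 active means inhibition of yeast growth at or above a set limit in either of two repeat tests at 20 µM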;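 further: tim10-1 mutant grown at permissive 25 °C to find synthetic lethal compounds; 0% = DMSO yeast wells and 100% = medium wells without yeast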
* hit, by the source's call; · = no result given. Most compounds without a hit are left out; they make up all but 3.9% or so of the library.

SMILES	tim23-1 inh	TIM10 inh	UPR CHOP act	XBP1 UPR activ	tim10-1 inh	tim10-1 confirm
Clc1ccc(-c2nc3cnccn3c2Nc2ccc3c(c2)OCO3)cc1	49	26	4	-2	45*	35*
O=C(Nc1nc(-c2ccco2)c(-c2ccco2)s1)c1ccc(F)cc1F	25	16	5	-2	40*	43*
Cc1cccc(NC(=O)CC2SC(=O)N(c3ccccc3)C2=O)c1 (configuration not stated)	43	35	-1	1	43*	37*
O=C(COc1ccccc1Cl)NCCNC(=O)c1ccco1	0	-26	-1	2	0	·
O=C(N/N=C/c1ccc(Cl)cc1Cl)c1ccncc1	14	-5	2	0	5	·
CSc1nc2c(c(-c3ccccc3)c1C#N)CCC2	31	4	-2	-2	48*	32*
Cc1cc(N2CCCCC2)n2ncc(-c3ccccc3)c2n1	32	-10	-7	-4	38	·
CC1CCCN(C(=O)COC(=O)CNC(=O)c2ccc(Br)cc2)C1 (configuration not stated)	14	9	-2	0	0	·
CC(C)Oc1ccc(C(=O)Nc2nc3ccccc3[nH]2)cc1	13	17	-7	-16	-11	·
O=C(Nc1ccc2ccccc2c1)c1ccc2[nH]c(=O)c(=O)[nH]c2c1	4	1	4	2	8	·
COc1ccccc1CC(NC(C)=O)C(=O)NC1CCN(C(=O)c2ccc(C)cc2)CC1 (configuration not stated)	9	12	0	0	9	·
O=c1c(Cl)c(N2CCN(c3ccc(F)cc3)CC2)cnn1C12CC3CC(CC(C3)C1)C2	38	30	-1	-2	48*	29
CCC(C)(C)C(=O)Nc1ncc(S(=O)(=O)c2ccc([N+](=O)[O-])cc2)s1	16	16	4	-2	42*	27
O=C1CC(SCc2nc3ccccc3[nH]2)C(=O)N1c1cccc(Cl)c1 (configuration not stated)	22	26	6	-1	40*	35*
CCOC(=O)C1=C(CSc2nc(C)ccc2C#N)OC(N)=C(C#N)C1c1cccc(OC)c1OC (configuration not stated)	25	39	3	-1	45*	45*
Cc1ccc(C(C(=O)NCc2ccco2)N(C(=O)CNC(=O)c2cccs2)c2c(C)cccc2C)cc1 (configuration not stated)	-17	-22	5	19	11	·
O=C(O)CSCC(=O)N1CCN(c2ncnc3scc(-c4ccccc4)c23)CC1	3	-10	1	-6	16	·
O=C(NC1CCN(Cc2ccc3ccccc3c2)CC1)c1ccccc1	0	-10	0	-3	-7	·
O=C1CC(N2CCN(c3ccccc3Cl)CC2)C(=O)N1c1ccccc1 (configuration not stated)	11	-12	-1	-2	49*	19
CCOC(=O)c1sc(NC(=O)C2CC2)nc1C	48	38	0	0	47*	32*
Cc1ccccc1C1=NC(C(F)(F)F)(C(F)(F)F)c2c(n(C)c(=O)n(C)c2=O)N1	27	12	-1	6	7	·
CCCCc1ccc(C2C(C#N)=C(N)SC(N)=C2C#N)s1	33	12	0	2	50*	34*
Cc1cccc(/C=N/NC(=O)c2ccc(NC(=O)c3ccc(Cl)cc3)cc2)n1	19	7	0	0	96*	-8
COc1cc2c(cc1OC)[C@H](C)N(C(=O)NCc1ccccc1)CC2	10	7	1	7	1	·
Cc1ccc(-c2n[nH]c(=S)n2/N=C/C=C\c2ccccc2[N+](=O)[O-])cc1	21	39	0	-1	23	·
SMILES	tim23-1 inh	TIM10 inh	UPR CHOP act	XBP1 UPR activ	tim10-1 inh	tim10-1 confirm
Cc1cc(N2C3CCC2CC(O)(c2ccc(F)cc2)C3)nc(-c2ccccc2)n1 (configuration not stated)	46	40	1	-1	48*	37*
COc1ccc(/C(N)=N/OC(=O)c2cccs2)cc1OC	23	25	4	4	66*	53*
CCC(C)(C)C1CCc2[nH]nc(C(=O)NC3CCCCC3)c2C1 (configuration not stated)	41	28	6	7	30	·
Cn1c(SCC(=O)N2CC(=O)Nc3ccccc32)nnc1C(F)(F)F	-3	-6	2	1	3	·
CCNC(=S)NNC(=O)c1cc(C)nc2ccccc12	-2	6	2	0	-3	·
CCCCCCSc1cc(-c2nc3cc(C)ccn3c2NC2CCCCC2)ccc1OC	18	18	0	-4	14	·
CC(=O)c1ccccc1NC(=O)COC(=O)CN1C(=O)C2CCCCC2C1=O (configuration not stated)	10	-1	-1	2	8	·
Cc1ccc(C(=O)N/N=C/c2ccc(OC(=O)c3ccccc3Cl)cc2)cn1	-15	-5	1	2	1	·
Cc1ccccc1NC(=O)NNC(=O)COc1ccc2ccccc2c1	-3	-9	0	-5	-23	·
CC(C)N(C(=O)CSc1nc2ccccc2n1-c1ccccc1)C(C)C	33	28	-2	1	45*	28
COc1cc(/C=C(\C#N)c2nc3c(s2)CCCC3)ccc1O	34	31	5	0	44*	12
CCSc1ccc2nnc(-c3cccc(F)c3)n2n1	38	33	-1	4	40*	34*
CN(C)c1ccc(CNCc2cccnc2)cc1	6	11	-2	-3	-13	·
CC1(C)C2CCC(C2)C1C/C=N/NC(N)=S (configuration not stated)	30	17	13	23	46*	-6
CCOC1(OCC)C(c2ccc(Cl)cc2)C(C#N)(C#N)C1(OCC)OCC (configuration not stated)	30	7	-2	-3	47*	26
O=C(c1ccc(Br)cc1)N1CCC2(CC1)NCCc1[nH]cnc12	-8	-1	1	-5	-6	·
CCCOC(=O)c1ccc(Oc2c(-c3ccc(OCC)cc3O)n[nH]c2C)cc1	25	33	2	4	41*	29
Cc1cccc(C(=O)Nc2scc(-c3ccc(Br)cc3)c2C(=O)O)c1	43	4	4	-1	12	·
COc1cc(C(O)c2nc3ccccc3s2)cc(OC)c1OC (configuration not stated)	13	-5	-1	-2	8	·
COc1ccc(/C=C(\NC(=O)c2ccc(C)cc2)C(=O)N2CCCCC2)cc1	21	23	3	-2	22	·
